The target of one series is Cathepsin B (Homo sapiens, UniProt P07858). Kind of series: Inhibitory activity tested against Human Cathepsin B using Z-Phe-Arg-pNA as substrate.
Series [1] has as its target T1, Cathepsin K (Homo sapiens, UniProt P43235).
T1 sequence (P43235 whole entry): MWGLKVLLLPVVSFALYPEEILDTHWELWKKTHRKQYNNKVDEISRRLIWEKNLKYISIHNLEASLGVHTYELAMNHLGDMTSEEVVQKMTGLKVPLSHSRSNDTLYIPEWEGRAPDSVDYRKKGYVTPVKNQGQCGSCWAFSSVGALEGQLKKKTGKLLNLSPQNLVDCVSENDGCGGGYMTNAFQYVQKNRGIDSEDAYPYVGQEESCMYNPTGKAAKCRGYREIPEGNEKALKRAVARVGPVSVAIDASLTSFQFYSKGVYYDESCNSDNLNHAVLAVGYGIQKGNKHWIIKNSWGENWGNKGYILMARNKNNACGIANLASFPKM
Kind of series: Inhibitory activity tested against Human Cathepsin K using Z-Phe-Arg-pNA as substrate.

For another series, the target named is Procathepsin L (Homo sapiens, UniProt P07711). In words: Inhibitory activity tested against Human Cathepsin L using Z-Phe-Arg-pNA as substrate.
The target in series [2] is T1, Cathepsin K. In words: Effect of 10 mM of GSH on the inhibitory activity of compound against Cathepsin K, at pH 5.5. An outline of the steps:
(§1)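 Recombinant human cathepsin K IC50 with 10 mM glutathione at pH 5.5 or pH 7.0. Compounds preincubated 30 min with GSH before enzyme addition, then 30 min with enzyme before 25 μM Z-Phe-Arg-pNA. Activity read as OD increase at 405 nm. IC50 fitted to a four-parameter logistic model.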

Series [3] concerns the target T1, Cathepsin K. Kind of series: Inhibition of Cathepsin K at pH 5.5. In outline: (§2)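 Recombinant human cathepsin K IC50 without glutathione at pH 5.5 or 7.0. Compound preincubated 30 min with enzyme, then 25 μM Z-Phe-Arg-pNA added. Activity read as OD increase at 405 nm. Percent inhibition set against a vehicle control. IC50 from a four-parameter logistic fit.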
Series [4] has as its target T1, Cathepsin K. Kind of series: Inhibition of Cathepsin K at pH 7. In outline:
as §2

In series [5] the target is T1, Cathepsin K. In words: Effect of 10 mM of GSH on the inhibitory activity against Cathepsin K, at pH 7. In outline: as §1
Series [6] has as its target T1, Cathepsin K. Kind of series: Inhibitory activity tested against Human Cathepsin K […] using gelatinase assay. An outline of the steps:
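Recombinant human cathepsin K gelatinase activity on DQ gelatin, 0.25 mg/mL final. Run in 50 mM MES pH 5.5 with 2.5 mM DTT, 2.5 mM EDTA and 10% DMSO, enzyme 2–4 nM, 30 min compound preincubation. Fluorescein release read at ex 495/em 515 nm. IC50 from a four-parameter logistic fit.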

Series [7] addresses T2, Cathepsin K (Homo sapiens) (UniProt P43235).
T2 sequence (whole entry): T1 sequence (P43235 whole entry)
Kind of series: Pre-steady-state kinetic parameter for inhibition of human cathepsin K. In outline: (§3)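 Slow-binding kinetics with cathepsin K (0.1 nM final, added to start the reaction) in 50 mM MES pH 5.5, 2.5 mM DTT, 2.5 mM EDTA, 10% DMSO, room temperature, stirred 1 mL cells. Z-Phe-Arg-AMC at 10-fold below Km (Km 30 μM), fluorescence ex 355/em 460 nm. Progress curves fitted for kobs; Ki, kon, koff averaged over at least three inhibitor concentrations.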

The target in series [8] is T1, Cathepsin K. In words: Inhibitory constant against human cathepsin K. In outline: as §3
Series [9] in a line: Bioavailability after oral administration of 20 mg/kg in rat. Type of series: ADME, organism-based. The settings on record: in vivo. An outline of the steps:
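Rats dosed orally at 20 mg/kg as a 1% methocel suspension, dosing volume 10 mL/kg; plasma levels followed over time and oral bioavailability derived.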

The nature of series [10]: Half life period in rat after (iv) administration. Type of series: ADME, organism-based. To be noted: in vivo. An outline of the steps:
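Rats dosed intravenously in PEG-200/water (3:2), dosing volume 1 mL/kg; half-life derived from mean plasma levels.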

Another series addresses T3, Papain (Carica papaya, UniProt P00784).
T3 sequence (P00784 whole entry): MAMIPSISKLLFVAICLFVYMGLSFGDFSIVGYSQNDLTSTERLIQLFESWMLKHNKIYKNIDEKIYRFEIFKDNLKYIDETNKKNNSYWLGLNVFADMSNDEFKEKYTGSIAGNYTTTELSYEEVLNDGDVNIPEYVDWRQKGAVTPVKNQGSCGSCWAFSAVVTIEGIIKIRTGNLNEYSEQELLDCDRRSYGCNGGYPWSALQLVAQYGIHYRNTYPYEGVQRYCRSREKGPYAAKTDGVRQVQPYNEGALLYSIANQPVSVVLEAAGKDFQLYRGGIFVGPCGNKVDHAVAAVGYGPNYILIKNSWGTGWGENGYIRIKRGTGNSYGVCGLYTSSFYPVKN
In words: Inhibitory activity tested against papain at a pH 5.5.

Molecules are shown by their SMILES.

Procathepsin L, sequence (P07711 whole entry): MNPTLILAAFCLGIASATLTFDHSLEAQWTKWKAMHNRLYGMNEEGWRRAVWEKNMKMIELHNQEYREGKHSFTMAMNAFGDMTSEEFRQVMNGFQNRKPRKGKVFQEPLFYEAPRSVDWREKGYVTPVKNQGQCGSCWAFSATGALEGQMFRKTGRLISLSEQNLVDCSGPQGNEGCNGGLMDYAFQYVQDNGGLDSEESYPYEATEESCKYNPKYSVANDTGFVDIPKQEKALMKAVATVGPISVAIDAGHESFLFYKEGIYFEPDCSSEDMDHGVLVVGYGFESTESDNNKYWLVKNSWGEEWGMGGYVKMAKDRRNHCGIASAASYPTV

As to `N#CN1CC(OCc2ccccc2)C1`, the IC50 came to 500 nM against Cathepsin B, 40 nM at Cathepsin K [1] and 100 nM against Procathepsin L.

As to `N#CN1CCCC1` [CYANO-PYRROLIDINE], the IC50 was determined as 15000 nM against Cathepsin B; 1500 nM on Cathepsin K [2]; 1630 nM at Cathepsin K [3]; 2300 nM at Cathepsin K [4]; 1000 nM against Cathepsin K [1]; 4000 nM on Procathepsin L. This molecule also gave an IC50 against Cathepsin K [5] of 3400 nM.

As to `N#CN1CC(CNC(=O)C2CCCCC2)C1`, the IC50 on Cathepsin K [2] is 27 nM; against Cathepsin K [3] it was 16 nM; at Cathepsin K [4], 38 nM; against Cathepsin K [6] it was 10 nM; on Cathepsin K [5], > 100000 nM.

Regarding `N#CN1CCC1`, the IC50 on Cathepsin B was 2000 nM; against Cathepsin K [2] it was 480 nM; against Cathepsin K [3], 450 nM; on Cathepsin K [4], 880 nM; against Cathepsin K [1], 100 nM; at Procathepsin L, 430 nM. Further, the IC50 on Cathepsin K [5] is > 100000 nM.

In the case of `N#CN1CC(CNC(=O)c2ccccc2)C1`, the figures for the IC50 against Cathepsin B, against Cathepsin K [1] and at Procathepsin L were 250 nM, 70 nM and 650 nM, respectively.

With `N#CN1CCC(NC(=O)OCc2ccccc2)C1` (stereo not given), in series [7], the k off worked out at 0.0056 s⁻¹. Further, the k on in [7] came out at 67300 M⁻¹ s⁻¹. The IC50 on Cathepsin B came out at 200 nM; against Cathepsin K [2], 90 nM; on Cathepsin K [3] it was 60 nM; against Cathepsin K [4], 50 nM; on Cathepsin K [6] it was 20 nM; on Cathepsin K [1] it was 40 nM. The results for the IC50 against Procathepsin L, against Cathepsin K [5] and against Cathepsin K [8] were 54 nM, 150 nM and 40 nM, respectively. Moreover, the Ki on Cathepsin K [8] came out at 140 nM.

For the molecule `N#CN1CCC(CNS(=O)(=O)c2ccccc2)C1` (stereo not given), the results for the IC50 at Cathepsin B, against Cathepsin K [1] and at Procathepsin L were 1500 nM, 200 nM and 350 nM, respectively.

Turning to `N#CN1CC(OCC2CCCCC2)C1`, the IC50 was determined as 500 nM on Cathepsin B, 20 nM against Cathepsin K [1] and 100 nM against Procathepsin L.

`N#CN1CCC(NC(=O)c2ccccc2)C1` (stereo not given): the IC50 against Cathepsin B is 4200 nM; at Cathepsin K [1] it was 370 nM; against Procathepsin L it was 1750 nM.

In the case of `CCN(C#N)CC`, the IC50 on Cathepsin B, at Cathepsin K [1] and on Procathepsin L was > 100000 nM throughout.

For the molecule `N#CN1CC(CNS(=O)(=O)c2ccccc2)C1`, the k off in [7] was found to be 0.0028 s⁻¹. For the same molecule, the k on in [7] was 141000 M⁻¹ s⁻¹. The IC50 on Cathepsin B is 300 nM; at Cathepsin K [1], 20 nM; against Procathepsin L it was 50 nM; against Cathepsin K [8], 17 nM. At Cathepsin K [8], this molecule yielded a Ki of 20 nM.

Turning to `N#CN1CCC(NC(=O)c2ccc(-c3ccccc3)cc2)C1` (stereo not given), the figures for the IC50 on Cathepsin B, at Cathepsin K [1] and on Procathepsin L were 300 nM, 290 nM and 850 nM, respectively.

Take `N#CN1CCC(COCc2ccccc2)C1` (stereo not given): the values for the IC50 on Cathepsin B, at Cathepsin K [1] and against Procathepsin L were 1100 nM, 100 nM and 150 nM, respectively.

On to `N#CN1CCCC1CNC(=O)c1ccccc1` (stereo not given), for which the IC50 came out at 75000 nM on Cathepsin B, 13700 nM on Cathepsin K [1] and 23000 nM at Procathepsin L.

For `N#CN1CCCC1CNS(=O)(=O)c1ccccc1` (stereo not given), the IC50 turned out to be 12100 nM on Cathepsin K [1] and 11500 nM against Procathepsin L.

Take `N#CN1CCC(NS(=O)(=O)c2ccccc2)C1` (stereo not given): in [7], the k off was determined as 0.0019 s⁻¹. The molecule further showed a k on in [7] of 19900 M⁻¹ s⁻¹. Also, the IC50 against Cathepsin B worked out at 1400 nM; at Cathepsin K [6], 18 nM; on Cathepsin K [1], 50 nM; against Procathepsin L, 80 nM; against Cathepsin K [8], 81 nM; on Papain, 230 nM. Moreover, in series [9], the bioavailability was 38%. For the same molecule, in series [10], the half-life was 2 h. This molecule came in with a Ki at Cathepsin K [8] of 90 nM.

`N#CN1Cc2cc3ccccc3nc2C1`: in series [7], the k off turned out to be 0.0025 s⁻¹. The same molecule gave a k on in [7] of 6590 M⁻¹ s⁻¹. The IC50 amounted to 2300 nM on Cathepsin B; 360 nM against Cathepsin K [2]; 340 nM on Cathepsin K [3]; 280 nM on Cathepsin K [4]; 360 nM against Cathepsin K [6]; 370 nM against Cathepsin K [1]. The IC50 at Procathepsin L stood at 450 nM; against Cathepsin K [5], 11400 nM; on Cathepsin K [8] it was 370 nM. Further, the affinity on Cathepsin K [8], expressed as Ki, was 380 nM.

The IC50 is the concentration at which inhibition is half-maximal. A high value points to lower potency. As usually defined, the Ki is a measure of affinity in units of concentration, obtained from inhibition or displacement. As usually defined, the bioavailability is dose-corrected exposure relative to a reference, in per cent. Read a high bioavailability as good availability. In general, half-life refers to the time in which the quantity being followed falls by half. Higher therefore signals slow loss.

The record behind these values is ChEMBL document CHEMBL1134467, “Novel, nonpeptidic cyanamides as potent and reversible inhibitors of human cathepsins K and L” (J Med Chem, 2001).
